Assay outcomes (PubChem)
Compounds with a hit are over-represented: about 0.97% of the library has one in this group of screens.
Beta2AR agonist: human beta-2 adrenergic receptor agonism by FAP; Am2.2-beta2AR cells, FAP receptor internalization, flow cytometry; response, % (concentration not given with the values); 340,000 compounds, 0.43% hits; P07550;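 active = response above a set limit, near 3 SD of response in nonfluorescent compounds, cut at about 42% in these data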
Target sequence (P07550 whole entry, looked up): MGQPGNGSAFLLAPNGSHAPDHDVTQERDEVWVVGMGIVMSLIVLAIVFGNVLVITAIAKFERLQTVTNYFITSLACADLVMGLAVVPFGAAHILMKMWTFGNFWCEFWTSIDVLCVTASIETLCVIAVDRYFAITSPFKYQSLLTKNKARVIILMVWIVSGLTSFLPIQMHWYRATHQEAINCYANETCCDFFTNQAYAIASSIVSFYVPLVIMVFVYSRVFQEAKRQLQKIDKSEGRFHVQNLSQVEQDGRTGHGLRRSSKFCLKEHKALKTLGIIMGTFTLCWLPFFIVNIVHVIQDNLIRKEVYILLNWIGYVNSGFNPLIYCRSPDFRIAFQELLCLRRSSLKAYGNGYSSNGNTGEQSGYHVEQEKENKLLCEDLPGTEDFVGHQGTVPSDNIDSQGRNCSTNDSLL
Dynein transport: dynein cargo transport inhibition; 3617.4 mouse cells, GR-EGFP nuclear translocation imaging; test concentration mostly 20 µM; stimulated with dexamethasone, 1 µM; stronger effect = lower value; z-score, hits read low; 220,000 compounds, 0.47% hits;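 active = plate z-score of nuclear minus cytoplasmic receptor signal below a set negative limit, without overly bright fluorescence or cell loss, cut at about -3.5 in these data, passing the limit was not always enough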;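 note: z-score of nuclear minus cytoplasmic ring GR-EGFP intensity difference per well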
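Buffer or medium: tet-free, stripped-serum medium; reagent: dexamethasone at 1.0 µM final, 30 min; incubation: 48 h induction, 1 h compound, 30 min dex at 37 °C; measured by: formaldehyde fixation, Hoechst nuclear stain, 10x automated fluorescence imaging; read-out: nuclear-to-cytoplasmic GR-EGFP distribution per well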
MDM2 E3 inh: inhibitors of human Mdm2 E3 ubiquitin ligase | signal enhancement, % at 5 µM | cell-based MDM2 ubiquitination luciferase reporter, 2 h; 0 = plate control, 100 = twice control, blank-subtracted | 210,000 compounds, 0.11% hits | Q00987;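 active = signal enhancement of 30% or more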;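 note: luminescence tracks abundance of the self-degrading MDM2-luciferase fusion protein; higher signal means inhibition of MDM2 E3 ligase activity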
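Material: Stable MDM2–luciferase fusion reporter cells | Amount: 2000 cells seeded into each well | Dosing: One concentration, 5 µM, with 0.2% DMSO | Incubation: 4 h cell settling then 2 h compound exposure, 37 °C | Measured by: Luciferase luminescence | Read-out basis: % enhancement relative to plate controls after blank subtraction | Benchmarks: Control and blank well means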
L929 necroptosis: L929 zVAD cell death inhibition. L929 zVAD necroptosis rescue, ATP luminescence, 24 h; with zVAD 60 µM. viability rescue, % at 10 µM. 220,000 compounds, 0.38% hits. AID 1377;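 active = activation, scaled between plate controls, above about 75%, limit read from the data; inactive = activation under that limit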;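 note: 0% = zVAD with DMSO and 100% = DMSO alone without zVAD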
TNF death inh: TNF-alpha cell death inhibition in Jurkat FADD-/- cells; Jurkat FADD-/- TNF necroptosis rescue, ATP luminescence, 24 h; 0 = TNF only, 100 = no-TNF cells; activation (protection from cell death), % at 10 µM; 220,000 compounds, 0.068% hits;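 active = activation, meaning protection from cell death, of at least 50% relative to plate controls; inactive = activation below 50%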;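 note: necroptosis triggered by 40 ng/mL TNF-alpha added together with compound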
zVAD death conf: confirmed blocker of zVAD induced death in L929 cells; shares compounds with L929 necroptosis; L929 zVAD-induced necroptosis rescue, ATP luminescence, 24 h; activation (protection from necroptosis), % at 10 µM; 760 compounds, 16% hits;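 active = mean protection from necroptosis of at least 50% over duplicate tests; inactive = mean protection below 50%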;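 note: 0% = cells with zVAD alone and 100% = vehicle cells without zVAD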
An asterisk follows results filed as active; . = not tested or not shown.

SMILES	Beta2AR agonist	Dynein transport	MDM2 E3 inh	L929 necroptosis	TNF death inh	zVAD death conf
Cn1c(C(=O)NCc2ccccn2)cc2c(=O)n(C)c3ccccc3c21	-16.4	0.208	-14.1	88.9*	0.5	3.1
O=C(CSc1ccc2ccccc2c1)NCCc1ccc(O)c(O)c1	2.5	-1.46	-9.3	51.2	-10.0	.
C[C@H]1CNC(=O)C(=O)N1C[C@H](Cc1ccc(O)cc1)NC(=O)CC12CC3CC(CC(C3)C1)C2	-0.3	.	.	.	.	.
COc1ccc(-n2cnc3cc(NS(=O)(=O)c4ccc(C)cc4)ccc32)cc1	1.2	1.09	-0.3	84.5*	38.1	41.2
CC(=O)N(C)c1ccc(NC(=O)Nc2ccc(Cl)cc2)cc1	7.0	.	.	.	.	.
CCN(c1ccccc1)S(=O)(=O)c1ccc(Oc2ccc(-n3ccnc3)cc2)nc1	8.4	-0.73	-2.4	86.8*	0.7	1.2
CCOc1ccccc1NC(=O)CSc1nnnn1-c1ccc(C(=O)OC)cc1	0.6	0.624	-1.2	77.5*	-2.7	0.4
COCCCn1c(-c2ccccc2Cl)n[nH]c1=S	-1.5	-0.591	-16.9	0.6	0.5	.
Fc1ccc(NC(=S)N2N=CCC2c2ccccc2)cc1 (stereo unspecified)	4.3	0.0449	-49.4	82.1*	93.7*	9.9
CCCCN(CC)CCCNC(=O)c1cc2c(=O)n(C)c3ccccc3c2n1C	6.9	0.266	-15.8	80.1*	-0.8	33.5
COc1ccc(-n2cnc3cc([N+](=O)[O-])ccc32)cc1	-3.8	1.17	-5.3	79.1*	2.2	0.5
COc1ccc(NC(=S)NNC(=S)Nc2cccc(C(F)(F)F)c2)cc1	1.0	-1.16	-14.1	77.3*	0.2	6.3
O=C(Cn1nnc(-c2ccncc2)n1)Nc1ccc2c(c1)CCC2	-7.5	-0.0879	12.6	80.7*	1.1	38.6
COc1cccc(CC(=O)OCC(=O)NNC(=O)c2ccc([N+](=O)[O-])cc2)c1	-3.1	.	.	.	.	.
CN1CCN(CCCNC(=O)c2cc3c(=O)n(C)c4ccccc4c3s2)CC1	-11.2	-0.987	-13.9	77.0*	2.1	23.8
CNS(=O)(=O)c1ccc2nc(NC(=O)/C=C/c3ccco3)sc2c1	3.7	-0.0328	-9.7	75.7*	-0.4	1.8
Cc1ccc(-c2nc(Nc3ccccc3)n[nH]2)cc1	-5.1	-0.869	-44.0	77.0*	12.0	77.1*
Cc1cc(C)cc(-c2nnc(SCC(=O)N3CCN(C(=O)c4ccco4)CC3)o2)c1	-8.0	-0.818	5.2	85.5*	-6.8	24.3
O=C1[C@@H]2[C@H](C(=O)N1Cc1cccnc1)[C@H]1C=C[C@@H]2C1	-7.0	1.04	-16.9	-1.2	0.1	.
CCOC(=O)c1c(NC(=O)CN2CCN(C)CC2)sc(C(=O)Nc2ccccc2)c1C	-22.4	3.81	3.6	-1.3	-9.4	.
Nn1cnn(Cc2ccccc2)c1=S	-17.9	0.114	-4.0	88.0*	6.2	31.8
c1ccc(-c2csc3ncnc(NCc4ccccn4)c23)cc1	-131.4	0.511	-16.1	78.3*	-11.2	3.9
O=[N+]([O-])c1ccc(/C=N/n2cnc3ccccc32)s1	0.9	-1.03	-8.8	20.4	-9.7	.
O=C1CNC(=S)N1CCc1ccc(Cl)cc1	-1.8	-1.46	-4.8	83.2*	20.6	35.0
CN1CCN(C2=C(Cl)C(=O)c3ccccc3C2=O)CC1	27.6	.	.	.	.	.
SMILES	Beta2AR agonist	Dynein transport	MDM2 E3 inh	L929 necroptosis	TNF death inh	zVAD death conf
CCN(CC)CCCNC(=O)c1ccc2c(SCC(=O)O)c3c(nc2c1)CCC3	.	0.515	-5.7	.	-0.9	.
O=C(Oc1ccc(Nc2ncnc3ccccc23)cc1)c1cccnc1	5.5	-0.381	-3.7	80.5*	-0.7	1.1
O=C1CSC(c2cn(-c3ccccc3)nc2-c2cc3ccccc3oc2=O)N1Cc1ccco1 (stereo unspecified)	-9.3	-1.76	-13.9	0.8	-0.3	.
O=c1c(-c2ccco2)[n+]([O-])c2ccccc2n1OCc1ccccn1	9.3	-0.366	.	-0.2	-1.9	.
CC1CC(C)CN(C(=O)CSc2nnc(-c3ccc(F)cc3)o2)C1 (stereo unspecified)	-14.4	-0.965	-7.9	89.1*	1.4	12.0
COc1cccc(C2CC(C(F)(F)F)n3nc(C(=O)Nc4c(C)n(C)n(-c5ccccc5)c4=O)cc3N2)c1 (stereo unspecified)	3.3	-0.00929	-12.3	1.2	-1.1	.
O=C(CN1CCN(CC(=O)Nc2ccc(OCc3ccccc3)cc2)CC1)Nc1ccc(F)cc1	-3.6	-0.904	.	0.4	-1.7	.
COc1ccc(OC)c(S(=O)(=O)N2CCCC(C(=O)NCc3ccccn3)C2)c1 (stereo unspecified)	-1.1	.	.	.	.	.
CN(C)/C=C1/N=C(c2ccccc2)OC1=O	-2.7	0.196	-2.7	0.6	0.4	.
COc1ccc(NC(=O)Nc2cccc(C(F)(F)F)c2)cn1	0.4	0.263	-11.8	77.2*	4.4	3.6
Cc1noc(C)c1CSc1nc2ccccc2c(=O)n1-c1ccc(Cl)cc1	-8.6	0.186	3.9	-0.5	-6.8	.
O=C(Nc1cccc(Cl)c1)N1N=CCC1c1ccccc1 (stereo unspecified)	4.5	-0.818	-11.9	88.8*	92.2*	84.9*
Cc1ccc(/C=C2\C(=O)ON=C2c2ccccc2)o1	5.5	0.758	-24.4	1.6	-0.7	.
Oc1ccccc1N=Cc1c(O)ccc2ccccc12	-19.0	-1.52	-15.5	83.6*	-5.5	12.5
CCN(CC)CCOc1c(Br)ccc2c1sc1nc3n(c(=O)c12)CCC3	-15.8	-0.836	-7.6	80.5*	-6.5	21.0
CCc1nnc(NS(=O)(=O)c2ccc(N/C=C/C(=O)c3ccc(OC)cc3)cc2)s1	27.9	0.438	5.0	79.5*	0.1	2.4
Cc1ccc(-n2nc3c(N4CCC(C(=O)NCc5ccccc5C)CC4)nnc(C)c3c2C)cc1	16.1	.	.	.	.	.
COc1ccc(C(=O)CCN2CCN(c3ccccc3F)CC2)cc1	-1.8	-0.826	-12.7	1.5	0.6	.
COCCNC(=O)c1cc(Sc2nnc(C)s2)nc2ccccc12	.	-0.819	-3.4	75.5*	4.0	8.2
CN(Cc1ncc[nH]1)C(=O)c1cc(COc2c(F)cccc2F)on1	-5.3	-0.607	-3.8	-0.4	0.3	.
CC(Oc1ccc(Cl)cc1Cl)C(=O)NNC(=O)[C@@H]1CCCC[C@@H]1C(=O)O (stereo partly specified)	6.1	.	.	.	.	.
O=[N+]([O-])c1cc([N+](=O)[O-])c(Oc2cncc(Cl)c2)cc1NN1CCCCC1	-2.9	.	.	.	.	.
Cc1ccc(C(=O)CCC(=O)N2CCN(C(=O)c3ccco3)CC2)cc1	-3.0	0.261	-8.2	76.2*	-1.0	7.8
c1ccn(-c2ccc(-c3ccn[nH]3)cc2)c1	-1.8	-0.0681	-8.7	85.6*	7.4	4.8
Nc1ccc(-n2cnc3cc([N+](=O)[O-])ccc32)cc1	5.4	0.696	-11.8	78.1*	0.2	41.8
COc1cc(NC(=O)Cn2nnc(-c3ccncc3)n2)cc(OC)c1	0.3	0.169	-11.4	77.5*	-3.8	29.9
Cn1c(C(=O)NCCN2CCCCCC2)cc2c(=O)n(C)c3ccccc3c21	9.0	-0.379	-4.4	84.2*	3.2	10.3
